# Source: ChEMBL document CHEMBL4325822, “Discovery of a tetrazolyl β-carboline with in vitro and in vivo osteoprotective activity under estrogen-deficient conditions” (Medchemcomm, 2018)
# Active and inactive are the calls of the source. No cut-off for these calls is given here.
# What was measured:
# [1] = Induction of osteoblast differentiation in Sprague-Dawley rat calvarial osteoblasts assessed as alkaline phosphatase activity after 48 hrs using PNPP as substrate by spectrophotometric method; format: functional, cell-based; details: Rattus norvegicus, Sprague-Dawley, Calvarial osteoblast, 48 h; read-out: EC50
# In short: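 Calvarial osteoblasts at 2 × 10³ cells/well. Treated 48 h with varied concentrations in differentiation medium (5% charcoal-treated FBS, 10 mM β-glycerophosphate, 50 µg·mL⁻¹ ascorbic acid). Total ALP read with PNPP substrate at 405 nm. Cell-free wells check for compound interference with substrate or absorbance.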
# Calvarial osteoblast [2] = experiment: Osteoprotective activity in Sprague-Dawley rat calvarial osteoblasts assessed as reduction in TNFalpha-induced apoptosis at 100 pM after 24 hrs by Annexin V/propidium iodide staining based FACS analysis relative to control; format: functional; set-up: scale not given: the % may be the effect or the level left
# In short: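 Osteoblasts at 50–60% confluence, serum-withdrawn 3 h. Then 24 h with TNFα in α-MEM with 0.5% FBS, with 10 nM E2 as comparator. Annexin-V-FITC/PI staining, analysed by flow cytometry.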
# Rattus norvegicus [3] = experiment: Antiosteoporotic activity in Sprague-Dawley rat model of OVX-induced bone loss assessed as protection against microarchitectural deterioration by measuring trabecular separation at 5 mg/kg, po via gavage for 12 weeks by microcomputed tomographic analysis (reference value: 1.31 +/- 0.06 millimeter); format: functional
# In short: (§1)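 Adult female Sprague-Dawley rats were ovariectomized and left 12 weeks to become osteopenic. They then received 12 weeks of once-daily oral gavage (1% gum acacia vehicle) or subcutaneous estradiol, five days a week. Femurs were collected at sacrifice and scanned by micro-CT for BMD and trabecular microarchitecture. Ten rats per group; mean ± SEM.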
# Rattus norvegicus [4] = experiment: Antiosteoporotic activity in Sprague-Dawley rat model of OVX-induced bone loss assessed as protection against microarchitectural deterioration by measuring trabecular separation at 1 mg/kg, po via gavage for 12 weeks by microcomputed tomographic analysis (reference value: 1.31 +/- 0.06 millimeter); format: functional; in short: as §1
# [5] = Toxicity in Sprague-Dawley rat model of OVX-induced bone loss assessed as luminal epithelial height at 5 mg/kg, po via gavage for 12 weeks (reference value: 27.29 +/- 0.96 umeter); format: organism-based; details: in vivo, 2016 h
# Calvarial osteoblast [6] = experiment: Increase in OCN protein expression in Sprague-Dawley rat calvarial osteoblasts at 100 pM after 48 hrs by Western blot analysis; format: functional, cell-based
# In short: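 Rat calvarial osteoblasts (pooled 1–2-day pups, collagenase/dispase digests) at 60–70% confluence treated 48 h. Whole-cell lysates immunoblotted with primary antibody overnight at 4 °C, then HRP secondary, with ECL detection. Densitometry gives fold change normalized to β-actin versus untreated cells. Mean ± SEM of three independent experiments.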
# [7] = Increase in Runx2 mRNA expression in Sprague-Dawley rat calvarial osteoblasts at 100 pM by RT-PCR method relative to control; format: functional, Calvarial osteoblast
# [8] = Toxicity in Sprague-Dawley rat model of OVX-induced bone loss assessed as luminal area at 5 mg/kg, po via gavage for 12 weeks (reference value: 0.01 +/- 0.0004 mm2); format: organism-based; details: in vivo, 2016 h
# Rattus norvegicus [9] = experiment: Antiosteoporotic activity in Sprague-Dawley rat model of OVX-induced bone loss assessed as increase in femoral bone strength by measuring stiffness at 5 mg/kg, po via gavage for 12 weeks by 3 point bending test (reference value: 122.07 +/- 12.18 N/mm); format: functional
# [10] = Increase in BMP2 mRNA expression in Sprague-Dawley rat calvarial osteoblasts at 100 pM by RT-PCR method relative to control; format: functional, Calvarial osteoblast
# In short: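 Primary calvarial osteoblasts were lysed in TRIzol after treatment, and total RNA was extracted. Transcripts were quantified by real-time PCR using the comparative CT (ΔΔCT) method.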
# Rattus norvegicus [11] = experiment: Upregulation of BMP2 mRNA expression in femur bone of Sprague-Dawley rat model of OVX-induced bone loss at 1 to 5 mg/kg, po via gavage for 12 weeks by qPCR analysis; format: functional, organism-based
# In short: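 Ovariectomized female SD rats, osteopenic after 12 weeks, dosed orally once daily for 12 weeks (1.0 or 5.0 mg·kg⁻¹·day⁻¹, 1% gum acacia vehicle); sham and OVX vehicle groups included. Femurs collected at sacrifice for qRT-PCR, analysed by the ΔΔCT method.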
# Rattus norvegicus [12] = experiment: Antiosteoporotic activity in Sprague-Dawley rat model of OVX-induced bone loss assessed as increase in femoral bone strength by measuring energy at 5 mg/kg, po via gavage for 12 weeks by 3 point bending test (reference value: 46.27 +/- 4.36 mJ); format: functional
# [13] = Antioxidant activity assessed as DPPH radical scavenging activity at 1.95 ug/ml after 30 mins by spectrophotometric method relative to control; format: functional
# In short: (§2)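 The compound was serially diluted from 1000 to 1.95 µg·ml⁻¹ and mixed 1:1 with DPPH in methanol. After 30 min at room temperature, absorbance was read at 517 nm. Scavenging (%) = [(Abc − Abs)/Abc] × 100, where Abc is DPPH without compound.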
# [14] = Antioxidant activity assessed as DPPH radical scavenging activity at 1000 ug/ml after 30 mins by spectrophotometric method relative to control; format: functional; in short: as §2
# Rattus norvegicus [15] = experiment: Antiosteoporotic activity in Sprague-Dawley rat model of OVX-induced bone loss assessed as bone formation rate at 5 mg/kg, po via gavage for 12 weeks by microcomputed tomographic analysis (reference value: 0.171 +/- 0.005 um3/um2/day); format: functional
# In short: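 Female Sprague-Dawley rats, 10-12 weeks old, ten per group, were ovariectomized and left 12 weeks for osteopenia. They were then dosed once daily by oral gavage for 12 weeks in 1% gum acacia vehicle. The estradiol arm received 100 µg·kg⁻¹ subcutaneously five days a week. Tetracycline and calcein were given intraperitoneally at 20 mg·kg⁻¹ each. Femur cross-sections (50 µm) were imaged by fluorescence microscopy for MAR and BFR.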
# [16] = Antioxidant activity assessed as SNP-induced nitric oxide free radical scavenging activity at 500 ug/ml after 150 mins by Griess reagent based method relative to control; format: functional
# In short: (§3)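 Serial dilutions (1000 to 1.95 µg·ml⁻¹) were mixed with sodium nitroprusside (10 mM) and incubated 150 min. An equal volume of Griess reagent was added, and absorbance was read at 546 nm. Percentage scavenging was calculated relative to the control without compound.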
# Rattus norvegicus [17] = experiment: Antiosteoporotic activity in Sprague-Dawley rat model of OVX-induced bone loss assessed as increase in femoral bone strength by measuring energy at 1 mg/kg, po via gavage for 12 weeks by 3 point bending test (reference value: 46.27 +/- 4.36 mJ); format: functional
# Calvarial osteoblast [18] = experiment: Antioxidant activity in Sprague-Dawley rat calvarial osteoblasts assessed as inhibition of TNFalpha-induced intracellular ROS production at 100 pM after 24 hrs by DCFH-DA staining based fluorescence assay; format: functional, cell-based
# In short: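 Primary rat calvarial osteoblasts were treated 24 h, then washed twice with serum-free medium. DCFH-DA (10 µg·mL⁻¹) was added in medium with 2% serum, followed by 30 min in the dark. Fluorescence was read at Ex 485/Em 535 nm.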
# Rattus norvegicus [19] = experiment: Antiosteoporotic activity in Sprague-Dawley rat model of OVX-induced bone loss assessed as restoration of bone mineral density loss in femur bone at 1 to 5 mg/kg po via gavage for 12 weeks by microcomputed tomographic analysis relative to control; format: functional; in short: as §1
# [20] = Antioxidant activity assessed as SNP-induced nitric oxide free radical scavenging activity at lower concentration after 150 mins by Griess reagent based method relative to control; format: functional; in short: as §3
smiles,measurement,setting,value
CCOC(=O)c1cc2c([nH]c3ccccc32)c(C(c2nnnn2C(C)(C)C)N2CCN(C)CC2)n1 (stereo not given),EC50,[1],900 nM
same,Activity,Calvarial osteoblast [2],47%
same,Activity,Rattus norvegicus [3],0.87 mm
same,Activity,Rattus norvegicus [4],0.73 mm
same,Activity,[5],3.61 um
same,Activity,Calvarial osteoblast [6],Active
same,fold change (FC),[7],1.8 - 4.6
same,Activity,[8],0.012 mm2
same,Activity,Rattus norvegicus [9],146.6 N/mm
same,fold change (FC),[10],1.8 - 4.6
same,Activity,Rattus norvegicus [11],Active
same,Activity,Rattus norvegicus [12],60.87 mJ
same,Activity,[13],3.34%
same,Activity,[14],47.8%
same,Activity,Rattus norvegicus [15],0.98 um3/um2/day
same,Activity,[16],31.4%
same,Activity,Rattus norvegicus [17],70.55 mJ
same,inhibition,Calvarial osteoblast [18],Active
same,Activity,Rattus norvegicus [19],46%
same,Activity,[20],4.07%
